RAD54 inh: inhibitors of human RAD54 branch migration, primary screen, biochemical, fluorescence, single point; DNA repair and recombination protein RAD54-like (Homo sapiens), Q92698; RAD54 Holliday junction branch migration, FAM/BHQ fluorescence; inhibition, % at 10.4 µM; 0.14% of 360,000 active;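 active = mean normalized replicate activity at least 40 and at least half of replicates scoring 40 or more; inconclusive = only one of the two criteria met; inactive = mean below 40 and under half of replicates reaching 40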;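 also: 0% = median of neutral control wells and 100% = median of positive control wells; inhibitors cause a drop in the FAM fluorescence signal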
MLL AF4-AF9 inh: inhibitors of AF4 peptide binding to AF9, primary screen, biochemical, AlphaScreen, biotin-AF4 peptide, FLAG-AF9, single point; Protein AF-9 (Homo sapiens), P42568; inhibition, % at 10 µM; 0.47% of 350,000 active; AID 651704, 2012;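 active = every replicate reaching a set inhibition limit, whatever the replicate mean, cut at about 25% in these data; inconclusive = mean inhibition reaches that limit but some replicates miss it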;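 also: 0% = plate neutral control median and 100% = total signal loss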
dFosB act: activators of delta FosB homodimer, primary screen, biochemical, fluorescence polarization, TAMRA-CDK5 oligo, single point; Protein FosB (Mus musculus), P13346; 0.99% of 340,000 active; purified delta FosB; percent of positive-control signal above neutral wells; activation, % at 25 µM; AID 493131, 2011;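 active = mean activation above about 17%, with every replicate also reaching it, limit read from the data, passing the limit was not always enough; inconclusive = only one of the two conditions met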
Target sequence (P13346 whole entry, looked up): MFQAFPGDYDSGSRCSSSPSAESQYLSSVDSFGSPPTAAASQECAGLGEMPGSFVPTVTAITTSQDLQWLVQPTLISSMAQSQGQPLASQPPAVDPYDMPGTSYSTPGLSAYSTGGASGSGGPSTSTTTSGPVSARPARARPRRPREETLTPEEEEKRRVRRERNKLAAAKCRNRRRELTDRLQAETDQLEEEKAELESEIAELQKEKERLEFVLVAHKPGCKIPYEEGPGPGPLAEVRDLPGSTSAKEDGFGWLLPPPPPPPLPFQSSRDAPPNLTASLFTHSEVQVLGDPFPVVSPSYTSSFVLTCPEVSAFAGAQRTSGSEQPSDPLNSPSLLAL
S100A4 MyoIIA: inhibitors of S100A4-myosin IIA peptide binding, primary screen, biochemical, fluorescence polarization, TAMRA-MyoIIA peptide. Protein S100-A4 (Homo sapiens), P26447. inhibition, % at 10.7 µM. 0.14% of 360,000 active;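 active = mean inhibition of at least 70% across replicates, with every replicate also reaching that level; inconclusive = mean inhibition reaches 70% but some replicates fall short; inactive = mean inhibition below 70%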
Target sequence (P26447 whole entry, looked up): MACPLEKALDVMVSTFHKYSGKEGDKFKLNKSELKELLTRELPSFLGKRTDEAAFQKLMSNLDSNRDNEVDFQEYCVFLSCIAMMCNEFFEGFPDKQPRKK
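incubation = readout 5 min after mixing, signal stable up to 60 min | system = S100A4 monomer protein | buffer or medium = HEPES pH 7.2 with CaCl2, KCl, NaCl, DTT, Triton | benchmarks = neutral control DMSO, positive control TFP | also added = fluorescent myosin IIA peptide, 5 nM | compound dosing = one concentration per compound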
RAD52 inh: RAD52 DNA annealing inhibitors, primary screen, biochemical, FRET, single point, set 2; DNA repair protein RAD52 homolog (Homo sapiens), P43351; recombinant RAD52 DNA annealing, FRET fluorescence; inhibition, % at 18.7 µM; 0.46% of 360,000 active; AID 651710, 2012;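 active = every replicate showing at least 50% inhibition; inconclusive = mean inhibition at least 50% but not in every replicate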
DNA binder FP: DNA-binding compounds via dye displacement, dose response, artefact control for RAD52 inhibitor project, biochemical, fluorescence polarization, cherry-pick; shares compounds with RAD52 inh; Salmon sperm DNA/acridine orange FP displacement; AC50, µM; 8% of 1,000 active;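 active = fitted half-maximal concentration for signal loss at or below twice the highest dose tested, in every separate run, actives reach about 64 µM in these data; inconclusive = runs disagree, or flat partial signal loss, or poor fit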
Starred values were filed as active, the others as inactive. This is a sample that favours compounds with a hit; in the whole collection about 1.5% have one here.

`C=CC(=C)CC(NC)c1ccccc1` (stereo unspecified) gave RAD54 inh -16, MLL AF4-AF9 inh 28*, dFosB act 2, S100A4 MyoIIA -29, RAD52 inh 59* and DNA binder FP inactive.
`CO[C@@H]1CN(C)C(=O)c2ccc(NC(=O)C3CCCCC3)cc2OC[C@H](C)N(C(=O)c2ccccc2)C[C@@H]1C` gave RAD54 inh 4, MLL AF4-AF9 inh 0, S100A4 MyoIIA -4 and RAD52 inh -6.
`CN(C)CCOc1ccc2c(c1)C(=O)C(=Cc1ncc([N+](=O)[O-])n1C)C2` gave RAD54 inh 62*, MLL AF4-AF9 inh 1, S100A4 MyoIIA 14, RAD52 inh 88* and DNA binder FP inactive.
CCN1CCCC1CNC(=O)c1cc(N)ccc1OC (stereo unspecified) was read as RAD54 inh 32, MLL AF4-AF9 inh 9, S100A4 MyoIIA 3, RAD52 inh 90* and DNA binder FP inactive.
C#CCOCCOCCOCCNc1nc(N2CCN(C(=O)[C@H]([C@@H](C)CC)n3cc(CCCCN)nn3)CC2)nc(N2CCN(C(=O)[C@H](CCCCN)n3cc(CCCC)nn3)CC2)n1 was read as RAD54 inh 0, MLL AF4-AF9 inh 13, dFosB act 13, S100A4 MyoIIA -3, RAD52 inh 54* and DNA binder FP inactive.
For CN(C)CCCn1c(=O)n(CCc2ccccc2)c(=O)c2c3c(sc21)CCCCC3 the results were RAD54 inh 1, MLL AF4-AF9 inh 23, dFosB act -3, S100A4 MyoIIA -5, RAD52 inh 56* and DNA binder FP inactive.
O=C(NC[C@@H]1CC[C@H]2[C@H](CN2Cc2ccccc2F)O1)C1CCCCC1 was read as MLL AF4-AF9 inh -6, S100A4 MyoIIA -1 and RAD52 inh -1.
Screening Cc1cc(C)cc(NC(=S)NCc2cccn2C)c1 returned MLL AF4-AF9 inh 13, dFosB act 5, S100A4 MyoIIA -8, RAD52 inh 65* and DNA binder FP inactive.
`Cc1cc(C)cc(OCC(=O)NNC(=O)CCC(=O)NCc2ccccc2)c1` gave RAD54 inh -4, dFosB act 2, S100A4 MyoIIA 5 and RAD52 inh -10.
For COc1cc(CCN2C(=O)c3cccc4cccc(c34)C2=O)c(S(=O)(=O)NCCO)cc1OC the results were dFosB act 12.
For N=C(N)c1ccc(N=Nc2c(O)ccc3c2[nH]c2ccccc23)cc1 the results were MLL AF4-AF9 inh 32*, dFosB act -253, S100A4 MyoIIA -5, RAD52 inh 102* and DNA binder FP inactive.
COc1ccc2nc(NCCNC(=S)NCCCN3CCOCC3)c(C#N)cc2c1 was read as MLL AF4-AF9 inh -5, dFosB act 7, S100A4 MyoIIA 1, RAD52 inh 70* and DNA binder FP inactive.
`CCNC(=O)[C@@H]1[C@@H](CO)[C@@H]2Cn3c(ccc(-c4cccc(F)c4)c3=O)[C@@H]2N1C(C)=O` gave MLL AF4-AF9 inh -3, S100A4 MyoIIA 12 and RAD52 inh -13.
For C[C@@H](NC(=O)C[C@H]1CC[C@@H]2[C@H](COC[C@H](O)CN2C(=O)Nc2ccccc2)O1)c1ccccc1 the results were RAD54 inh 0, MLL AF4-AF9 inh -3, S100A4 MyoIIA 2 and RAD52 inh 7.
`CC(=O)C1CCC2C3CC=C4CC(SC(=N)N)CCC4(C)C3CCC12C` (stereo unspecified) gave MLL AF4-AF9 inh 11, dFosB act -35, S100A4 MyoIIA 5, RAD52 inh 51* and DNA binder FP inactive.
Screening COc1ccc2c3c(n(C)c2c1)[C@@H](CO)N(C(=O)C1CCCCC1)CC31CCN(C(=O)CN(C)C)CC1 returned MLL AF4-AF9 inh 1, S100A4 MyoIIA -2 and RAD52 inh 0.

Bioassay records: PubChem, Broad Institute
